Experimental data published in PMC3919449 (Chemistry & biology, 2013).

Key:
BE(2)-C cells [1] = assay: GE-HTS neuroblastoma differentiation signature in BE; type: cell-based; settings: for induction of the differentiation signature (differentiation score): two days of treatment
Procedure, shortened: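 In BE(2)-C cells with 2 nM cisRA as differentiation enhancer, test compound applied at eight concentrations in duplicate for 2 days. Controls were 1 μM cisRA (positive) and DMSO (negative), plus a cisRA dose-response plate per run. GE-HTS gave the differentiation score. AUC: cubic natural spline at 50 points over log dose, trapezoid areas against the mean DMSO score, divided by log-concentration range.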

SH-SY5Y = assay: GE-HTS neuroblastoma differentiation signature in SH-SY5Y; type: cell-based; settings: second cell line
HDACs 4-9 = assay: HDAC activity assay, other HDACs; type: biochemical; settings: HDACs 4-9, same concentration range
Procedure, shortened: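 Recombinant full-length HDAC preincubated 3 h with test compound, then fluorogenic substrate at Km: MAZ1600 for HDAC6 (9 μM); MAZ1675 for HDAC4 (10 μM), 5 (40 μM), 7 (22 μM), 8 (282 μM), 9 (26 μM). Trypsin-coupled AMC release read every 5 min; linear-range rate normalized to DMSO (<0.5%); IC50 by unconstrained logistic regression.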

[2] = tested on: Kelly, LAN-1, BE(2)-C, and SH-SY5Y; assay: ATP-based viability; settings: four neuroblastoma cell lines, five days of treatment
Procedure, shortened: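 Kelly, LAN-1, BE(2)-C and SH-SY5Y grown in DMEM with 10% FBS and 1% penicillin-streptomycin with glutamine, identity confirmed by STR profiling. Cells exposed to test compound over a 9-point concentration range for five days; viability read by ATP luminescence (CellTiter Glo) per manufacturer's instructions.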

[3] = tested on: Kelly, LAN-1, BE(2)-C, and SH-SY5Y; assay: GE-HTS differentiation signature in four neuroblastoma cell lines; type: cell-based; settings: two day and five day time points
Procedure, shortened: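 Cells grown in DMEM with 10% FBS and 1% penicillin-streptomycin with glutamine, then exposed to the test compound over a concentration range for 2 or 5 days. Read-out is GE-HTS: ligation-mediated amplification with fluorescent bead detection of 59 signature genes. Differentiation score is the signature-gene expression divided by mean control-gene expression, summed with weights/signs from cisRA vs DMSO controls. Four replicates; one-way ANOVA with Bonferroni versus DMSO.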

[4] = tested on: histone H3 acetylation in BE(2)-C cells; assay: Immunoblot for acetylated histone H3; type: cell-based; settings: six hours of treatment
Procedure, shortened: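 BE(2)-C cells exposed to the test compound or DMSO for six hours; nuclear extracts then immunoblotted for acetylated histone H3.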

BE(2)-C cells [5] = assay: NF-M immunofluorescence, morphologic changes; type: cell-based; settings: NF-M labeling
Procedure, shortened: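 BE(2)-C cells treated in duplicate with DMSO vehicle or the test compound for 72 h. Cells washed, fixed in 4% formaldehyde and permeabilized with 0.2% Triton X-100. Stained with monoclonal anti-NF-M and an Alexa Fluor 568 secondary. Mounted in antifade with DAPI counterstain; neurite projections examined.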

Structure (SMILES): Nc1ccccc1NC(=O)c1ccc(CNC(=O)OCc2cccnc2)cc1 [MS-275]
- induction of the differentiation signature (differentiation score) (BE(2)-C cells [1]): significantly induced differentiation at multiple concentrations

Structure (SMILES): C[C@H](CO)N1C[C@H](C)[C@H](CN(C)Cc2ccc(C(=O)Nc3ccccc3N)cc2)Oc2ccc(N(C)C)cc2C1=O [BRD6819]
- induction of the differentiation signature (SH-SY5Y): confirmed to induce the differentiation signature
- induction of the differentiation signature (differentiation score) (BE(2)-C cells [1]): induced the differentiation signature in a manner similar to BRD8430

Structure (SMILES): C[C@H](CO)N1C[C@H](C)[C@H](CN(C)Cc2ccc(C(=O)Nc3ccccc3N)cc2)Oc2ccc(N(C)C)cc2CC1=O [BRD8430]
- IC50 for inhibition of the other HDACs (HDACs 4-9): not able to determine IC50 values
- induction of the differentiation signature (SH-SY5Y): confirmed to induce the differentiation signature
- induction of the differentiation signature (differentiation score) (BE(2)-C cells [1]): significantly inducing the signature at all eight concentrations tested
- AUC of the differentiation score across eight concentrations (BE(2)-C cells [1]; two days, eight concentrations): highest AUC value of the 32 compounds evaluated
- viability [2]: reduced the viability
- induction of the differentiation signature [3]: induce the differentiation signature in a concentration-dependent manner
- histone H3 acetylation [4]: increased histone H3 acetylation in a concentration-dependent manner
- morphologic changes consistent with differentiation (BE(2)-C cells [5]): induced morphologic changes, including neurite outgrowth

Structure (SMILES): CC1=C(/C=C/C(C)=C/C=C/C(C)=C\C(=O)O)C(C)(C)CCC1 [cisRA, 13-cis retinoic acid]
- induction of the differentiation signature (differentiation score) (BE(2)-C cells [1]): induce the differentiation signature in a dose-dependent manner

Structure (SMILES): C[C@H](CO)N1C[C@H](C)[C@H](CN(C)Cc2ccc(C(=O)Nc3ccccc3N)cc2)Oc2c(cccc2N(C)C)C1=O [BRD6332]
- induction of the differentiation signature (differentiation score) (BE(2)-C cells [1]): greatly dampened differentiation activity

Structure (SMILES): CC(=O)Nc1ccc(C(=O)Nc2ccccc2N)cc1 [CI-994]
- induction of the differentiation signature (differentiation score) (BE(2)-C cells [1]): significantly induced differentiation at multiple concentrations

Structure (SMILES): O=C(CCCCCCC(=O)Nc1ccccc1)NO [Vorinostat, vorinostat]
- induction of the differentiation signature (differentiation score) (BE(2)-C cells [1]): significantly induced differentiation at multiple concentrations

Structure (SMILES): CC1=C(/C=C/C(C)=C/C=C/C(C)=C/C(=O)O)C(C)(C)CCC1 [ATRA, all-trans retinoic acid]
- induction of the differentiation signature (differentiation score) (BE(2)-C cells [1]): induce the differentiation signature in a dose-dependent manner
